Experimental data taken from ChEMBL document CHEMBL1130423, “Design, synthesis, and biological evaluation of new growth inhibitors of Trypanosoma cruzi (epimastigotes)” (J Med Chem, 1997).

system: Trypanosoma cruzi; assay: Inhibitory concentration against Trypanosoma cruzi (epimastigotes); type: functional, organism-based
In short: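 T. cruzi epimastigotes (Y strain) grown at 28 °C in brain-heart infusion (37 g/L) medium with hemin chlorohydrate (20 mg/L) and 10% newborn calf serum. Initial inoculum 2-3 × 10^6 cells/mL, counted in a Neubauer chamber. Each drug tested at four concentrations with a drug-free control per group. Growth read as absorbance at 600 nm against medium blank. Percent inhibition taken from the start-to-end absorbance change relative to control.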

`CCNC(=O)OCCOc1ccc(OC)cc1` and `CCNC(=O)OCCCOc1ccc(OC)cc1` cannot be ordered by IC50: > 300 µM for the first, > 350 µM for the second.

Compared with `COc1ccc(OCCCOC2CCCCO2)cc1` (stereo not given), `COc1ccc(OCCOC2CCCCO2)cc1` (stereo not given) is lower in IC50: > 300 µM for the first, 218 µM for the second.

`CCNC(=O)OC/C=C(\C)CC/C=C(\C)CCC=C(C)C` and `CCNC(=O)OC/C=C(\C)CCC=C(C)C` are within 1.5-fold of each other in IC50: 147 µM for the first, 176 µM for the second.

`COc1ccc(OCC(C)O)cc1` (stereo not given) and `COc1ccc(OCCO)cc1` cannot be ordered by IC50: > 500 µM for the first, > 500 µM for the second.

First: O=C(c1ccccc1)c1ccc(OCCO)cc1
Second: C=CCOc1ccc(C(=O)c2ccccc2)cc1
The IC50 of the first is higher: > 400 µM for the first, 129 µM for the second.

Compared with `CCNC(=O)OCCOc1ccc(C(=O)c2ccccc2)cc1`, `O=C(c1ccccc1)c1ccc(OCCOC2CCCCO2)cc1` (stereo not given) is lower in IC50: > 300 µM for the first, 268 µM for the second.

Compared with `CCSC(=O)OC/C=C(\C)CC/C=C(\C)CCC1OC1(C)C` (stereo not given), `C=COC(=O)OC/C=C(\C)CC/C=C(\C)CCC=C(C)C` is higher in IC50: 210 µM for the first, > 500 µM for the second.

`C=COC(=O)OC(C)COc1ccc(Oc2ccccc2)cc1` (stereo not given) and `C=COC(=O)OCCCOc1ccc(Oc2ccccc2)cc1` cannot be ordered by IC50: > 240 µM for the first, 260 µM for the second.

`CC(C)=CCC/C(C)=C/COC1CCCCO1` (stereo not given) and `CC(C)=CCC/C(C)=C/CC/C(C)=C/COC1CCCCO1` (stereo not given) are within 1.5-fold of each other in IC50: 68 µM for the first, 78 µM for the second.

`OC(COc1ccc(Oc2ccccc2)cc1)COC1CCCCO1` (stereo not given) and `c1ccc(Oc2ccc(OCCOC3CCCCO3)cc2)cc1` (stereo not given) are within 1.5-fold of each other in IC50: 142 µM for the first, 138 µM for the second.

`OCC(O)COc1ccc(Oc2ccccc2)cc1` (stereo not given) and `CCNC(=O)OCC(O)COc1ccc(Oc2ccccc2)cc1` (stereo not given) are within 1.5-fold of each other in IC50: 270 µM for the first, 233 µM for the second.

First: C=CCOc1ccc(OC)cc1 [1-allyloxy-4-methoxybenzene]
Second: CCNC(=O)OC(C)COc1ccc(OC)cc1 (stereo not given)
The IC50 of the first is lower: 209 µM for the first, > 350 µM for the second.

With `OC(c1ccccc1)c1ccc(OCCOC2CCCCO2)cc1` (stereo not given) the IC50 was > 500 µM.
